Laboratory results taken from ChEMBL document CHEMBL3576777, “Hypocoprins A-C: new sesquiterpenoids from the coprophilous fungus Hypocopra rostrata” (J Nat Prod, 2015).
The source made the active and inactive calls. No cut-off for these calls is given here.

Tests used:
[1] = tested on: Staphylococcus aureus; test: Antibacterial activity against Staphylococcus aureus ATCC 29213 at 200 ug/disk by agar disk diffusion method; format: functional; details: read-out: DIZ
Outline: (§1)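 Agar disk diffusion following standard protocols; test material applied at 200 μg/disk; gentamicin at 20 μg/disk served as the standard. Organisms: S. aureus ATCC 29213, B. subtilis ATCC 6051, E. coli ATCC 25922 and C. albicans ATCC 14053. Read-out was the diameter of the inhibitory zone in mm.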

[2] = tested on: Bacillus subtilis; test: Antibacterial activity against Bacillus subtilis ATCC 6051 at 200 ug/disk by agar disk diffusion method; format: functional; details: read-out: DIZ; outline: as §1
[3] = tested on: Escherichia coli; test: Antibacterial activity against Escherichia coli ATCC 25922 at 200 ug/disk by agar disk diffusion method; format: functional, organism-based; outline: as §1
[4] = tested on: Candida albicans; test: Antifungal activity against Candida albicans ATCC 14053 at 200 ug/disk by agar disk diffusion method; format: functional, organism-based; outline: as §1
[5] = tested on: U2OS; test: Cytotoxicity against human U2OS cells assessed as cell viability after 48 hrs by CellTiter-Blue assay; format: functional, cell-based
Outline: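 Human osteosarcoma U2OS cells were seeded at 250 cells per well in 384-well format and incubated overnight. Each well received 50 nL of a 10 mM DMSO stock, in duplicate, then 48 h at 37 °C. CellTiter-Blue reagent was added, followed by a further 22 h at 37 °C. […] was read at 530/580 nm.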

[6] = tested on: Staphylococcus aureus; test: Antibacterial activity against Staphylococcus aureus ATCC 29213 by agar disk diffusion method; format: functional; outline: as §1
[7] = tested on: Bacillus subtilis; test: Antibacterial activity against Bacillus subtilis ATCC 6051 by agar disk diffusion method; format: functional, organism-based; outline: as §1
[8] = tested on: Escherichia coli; test: Antibacterial activity against Escherichia coli ATCC 25922 by agar disk diffusion method; format: functional, organism-based; outline: as §1
[9] = tested on: Candida albicans; test: Antifungal activity against Candida albicans ATCC 14053 by agar disk diffusion method; format: functional, organism-based; outline: as §1

SMILES | zone of inhibition at 200 µg/disc [1] | zone of inhibition at 200 µg/disc [2] | Activity [3] | Activity [4] | IC50 [5] | diameter of the inhibition zone (DIZ) [6] | Activity [6] | Activity [7] | Activity [8] | Activity [9]
C/C1=C\CC[C@](C)(O)[C@H]2C[C@@H]2C(C)(C)C[C@H]1O | 13 mm | 13 mm | inactive | inactive | > 10 µM |  |  |  |  | 
C/C1=C\C[C@@H](O)[C@](C)(O)[C@H]2C[C@@H]2C(C)(C)C[C@H]1O |  |  |  |  | > 10 µM | 9 mm |  |  |  | 
C=C1CC/C=C(\C)[C@H](O)CC(C)(C)[C@H]2C[C@H]12 |  |  |  |  | > 10 µM |  | inactive | inactive | inactive | inactive
